Efflux pump inh: blocks antifungal efflux pumps in multiplex yeast assay | S. cerevisiae Candida pump triplex, Nile Red efflux | inhibition, % at 10 µM | hit rate 0.44% among 330,000 | AID 485275;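 active = plate passing quality check with inhibition over a set limit, or well fluorescence over plate mean plus 4 SD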;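 also: Nile Red retained in pooled yeast measured as flow cytometry median fluorescence; higher means more Nile Red kept so more efflux inhibition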
Mot1-301 SUMO: SUMOylation pathway inhibition by Mot1-301 growth rescue | S. cerevisiae Mot1-301 growth rescue, ATP luminescence, 38.5C; percent above DMSO median, 100 means doubled | hit rate 1% among 320,000 | AID 2716 | growth rescue, % at 18.8 µM;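 active = every valid replicate shows activation above 250% relative to neutral control wells; inactive = the rest, any valid replicate at or below 250%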
WT yeast gro inh: growth inhibition of WT yeast, mitochondrial fusion screen; hit rate 2.1% among 190,000; mitochondrial fusion phenotypic screen, WT strain; AID 1362; inhibition, % at 10 µM; in the data active = inhibition above about 58%; tested in S. cerevisiae
Beta apoptosis: beta cell apoptosis inhibition | hit rate 0.8% among 300,000 | INS-1E cytokine-induced death, ATP luminescence, 48 h; percent of positive-control rescue, neutral wells zero | protection from apoptosis, % (no concentration beside the values);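 active = Every replicate reaches about 75%, or at least half do and their mean reaches it too, limit read from the data; inconclusive = At least half of replicates reach the limit but their mean does not; inactive = Under half of replicates reach the limit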;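 also: higher means more ATP so stronger rescue from cytokine killing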
T cruzi repl: T. cruzi replication inhibition; inhibition, % (concentration not given with the values); hit rate 1.4% among 300,000; T. cruzi beta-gal in NIH3T3, luminescence, 90 h;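 active = mean inhibition across valid replicates above about 55%, limit read from the data; inconclusive = mean below that limit but half or more replicates reach it; inactive = mean below it, under half of replicates reach it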;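 also: signal also drops with host cell toxicity which is not excluded here; higher percent means less beta-gal luminescence so fewer parasites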
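compound dosing = single 50 nL compound addition per well in DMSO | material = NIH/3T3 host cells with β-galactosidase reporter T. cruzi | input = 5,000 host fibroblasts per well | timing = ≥90 h infection period, 3 h prior cell attachment | read-out basis = percent inhibition of parasite-derived β-gal signal | detection = GalScreen β-gal luminescence, detergent lysis, 60 min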
CSC inhib: cancer stem cell inhibition; inhibition, % at 7.5 µM; hit rate 1.1% among 300,000; cancer stem cell-like cells viability, luminescence; AID 2717; in the data active = inhibition above about 75%; inconclusive = no clear call, values can overlap the other calls; tested in HMLE shEcad cells
A number is an active result; – = inactive; ? = inconclusive; · = no result shown. Shown are actives, neighbours in structure and some others; about 4.8% of the full set was active somewhere.

SMILES | Efflux pump inh | Mot1-301 SUMO | WT yeast gro inh | Beta apoptosis | T cruzi repl | CSC inhib
COc1cc2c(cc1NC(=O)CSCC(=O)O)oc1ccccc12 | – | · | – | – | – | –
N#CC1(NC(=O)CN2C(=O)c3ccccc3C2=O)CCCCC1 | – | – | · | – | · | –
Oc1c(Br)cc(/C=N/n2c(-c3ccccc3)n[nH]c2=S)c(Br)c1O | – | – | · | – | – | 106
COc1ccc(/C=C2\CCC/C(=C\C=N\N(C)C)C2=O)cc1 | – | – | – | – | – | 86
CCN(CC)S(=O)(=O)c1cccc(-n2c(O)c(C=Nc3ccccc3C(=O)O)c3ccccc3c2=O)c1 | – | – | · | – | 72 | –
CC(=O)Nc1ccc(C(=O)COC(=O)CCc2ccccc2)c(F)c1 | – | – | · | – | · | –
O=C(CSc1ccc2nnc(-c3cccnc3)n2n1)Nc1ccccc1C(F)(F)F | – | 298 | · | – | – | –
C=CCCCCCCCCC(=O)NNC1CC(=O)N(c2ccccc2)C1=O (stereo unspecified) | – | – | · | – | – | –
CCCCN(CCCC)S(=O)(=O)c1ccc(NC(=O)c2cccs2)cc1 | – | – | – | – | 56 | ·
CC(NC(=O)COC(=O)c1c[nH]c2ccccc12)c1ccccc1 (stereo unspecified) | – | – | · | – | · | –
Clc1ccc(C2=C3CCCCn4c(-c5ccccc5)c[n+](c43)C2)cc1 | – | – | – | – | – | –
CCN(CC)CCC(=O)N1c2ccccc2Sc2ccc(NC(=O)OC)cc21 | – | – | · | – | – | –
NC(=O)C1CC(=O)N(c2ccc(OCc3c(Cl)cccc3Cl)cc2)C1 (stereo unspecified) | – | · | – | – | – | –
CSc1nc2sc3c(c2c(=O)n1CC(C)C)CC(C)(C)OC3 | – | – | · | – | – | 75
COc1ccc(CNC(=O)CCn2c(=O)oc3ccccc32)c(OC)c1 | – | – | – | – | – | –
CCn1c2ccccc2c2cc(NC(=O)CSc3nccc(=O)[nH]3)ccc21 | – | – | – | – | – | –
CCS(=O)(=O)c1ccc(S(=O)(=O)CC)s1 | – | – | – | – | – | –
CC(=O)N(Cc1cc(=O)[nH]c2ccccc12)c1cccc(C)c1 | – | – | 65 | – | – | –
N#Cc1nc(COc2ccccc2)oc1NCCN1CCOCC1 | – | – | – | – | – | –
O=S(=O)(NCC(c1ccc2c(c1)OCO2)N1CCN(c2ccccc2)CC1)c1ccccc1 (stereo unspecified) | – | · | · | · | – | –
O=C(CN(c1ccccn1)S(=O)(=O)c1ccccc1)N/N=C/c1cccc([N+](=O)[O-])c1 | – | – | – | – | – | –
Cn1c(=O)c(=O)n(C)c2cc(S(=O)(=O)CCC(=O)Nc3c(F)c(F)c(F)c(F)c3F)ccc21 | – | – | · | – | – | –
COc1cccc(C(NC(C)=O)c2ccc3cccnc3c2O)c1 (stereo unspecified) | – | – | · | 82.0 | 56.5 | –
O=C(NCCC(=O)N(CCc1ccccc1)Cc1ccccc1)c1ccc(Br)cc1 | – | – | · | – | – | –
Cc1ccc2nc(N(CCCN(C)C)C(=O)c3ccc4c(c3)CCCC4)sc2c1 | – | – | – | – | – | –
SMILES | Efflux pump inh | Mot1-301 SUMO | WT yeast gro inh | Beta apoptosis | T cruzi repl | CSC inhib
Cc1ccccc1OC(C)C(=O)Nc1ccc2c(c1)OCCO2 (stereo unspecified) | – | – | · | – | – | –
CN(CC(=O)Nc1cccc(F)c1)C(=O)CC1CC2CCC1C2 (stereo unspecified) | – | – | · | – | – | –
CCCCCCCCCCOC(=O)C[N+](C)(C)C/C=C(/C)Cl | – | – | – | 113 | – | –
CN1CCN(CCCNC(=O)c2ccc(/C=C3/Sc4ccccc4N(Cc4cccc(Cl)c4)C3=O)cc2)CC1 | · | · | 97 | · | 58 | ·
COc1ccc(-c2nn(-c3ccccc3)cc2C(=O)N/N=C/c2ccc([N+](=O)[O-])o2)cc1 | – | – | – | – | 90.2 | –
COc1ccccc1-c1oc2ccccc2c1C#CCCO | – | – | · | – | · | –
COc1cc(NS(=O)(=O)c2ccc(C)cc2)c2ncccc2c1 | – | · | – | – | 78.5 | –
CCOC(=O)N1CCN(c2ncnc3scc(-c4ccc(Cl)cc4)c23)CC1 | – | – | · | – | – | –
Cc1cc(C)n(C(=O)c2cc([N+](=O)[O-])cc([N+](=O)[O-])c2)n1 | – | – | · | – | – | –
c1coc(CNc2c3c(nc4ccccc24)CCC3)c1 | – | – | – | · | 69 | –
COc1ccccc1CN1CCN(Cc2nc(-c3ccccc3)no2)CC1 | – | – | – | – | – | –
CC(NC(=O)Cc1ccccc1[N+](=O)[O-])c1ccccc1 (stereo unspecified) | – | – | – | – | – | –
O=[N+]([O-])c1cc(C(F)(F)F)ccc1NC1CCN(Cc2ccccc2)C1 (stereo unspecified) | – | 262 | · | – | – | –
Cc1ccnc(NC(=O)c2ccc([N+](=O)[O-])s2)c1 | – | – | · | 82.2 | 55.5 | –
COc1cc(NS(=O)(=O)c2ccc(Br)cc2)c(OC)cc1NC(=O)c1ccco1 | – | – | – | – | – | ·
CCOC(=O)c1cc(-c2ccccc2)sc1NC(=O)CN1C(=O)NC(CC)(c2ccccc2)C1=O (stereo unspecified) | – | – | – | – | 66 | –
N#Cc1c(NC(NC(=O)c2ccco2)C(=O)c2ccccc2)sc2c1CCCC2 (stereo unspecified) | – | – | 62 | – | – | –
COc1ccccc1CNC(=O)CN1CCN(c2ccc(C(C)=O)cc2)CC1 | – | – | · | – | – | –
O=C(Nc1cccc(Cl)c1)Nc1nc(-c2ccc(Cl)cc2)cs1 | – | – | – | – | ? | –
CC(C)=C1C2CCC1C(C(=O)Nc1sc(C)c(-c3ccc(C(C)C)cc3)c1C(N)=O)C2C(=O)O (stereo unspecified) | – | – | 62 | – | – | –
Cc1ccc(O)c(C(=O)CC(=O)c2ccc(C(C)(C)C)cc2)c1 | – | – | · | – | – | –
O=C(NC1=NCCS1)c1ccc(C(F)(F)F)cc1 | – | – | · | – | – | –
O=[N+]([O-])c1cccnc1S(=O)(=O)c1ccccc1 | – | – | · | – | 68.2 | –
CCCOc1nc2c(c(=O)n(C)c(=O)n2C)n1C | – | – | · | – | – | –
Cc1cccc(OCC(=O)Nc2nc3ccc([N+](=O)[O-])cc3s2)c1C | – | – | 65.2 | – | – | –
O=C(Nc1cc([N+](=O)[O-])ccc1N1CCOCC1)c1cccs1 | – | – | · | – | – | –
CN1CCN(NC(=O)c2cc([N+](=O)[O-])cc([N+](=O)[O-])c2)CC1 | – | – | – | – | 70 | –
Cc1ccc(NC(=S)N(CCCN2CCCC2)Cc2cccn2Cc2ccc(Cl)cc2)cc1C | – | – | 76 | – | – | –
COc1ccc(/C=C/C(=O)c2ccc([N+](=O)[O-])o2)cc1 | – | – | · | 126.7 | – | ?
O=C1CCn2nc(-c3ccc(Cl)cc3)cc2N1 | – | 605 | – | – | – | –

Screening results from PubChem BioAssay.
